# Assay results: ChEMBL document CHEMBL1799999, “N-benzoylated phenoxazines and phenothiazines: synthesis, antiproliferative activity, and inhibition of tubulin polymerization” (J Med Chem, 2011)
# Activity calls are given as the source filed them. No cut-off for these calls is given here.
# Columns and labels:
# K562 [1] = test: Antiproliferative activity against human K562 cells after 48 hrs by hemocytometric analysis; assay type: functional, cell-based; conditions: K562, 48 h
# Outline: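 K562 cells in RPMI 1640 with 10% FBS at 37 °C/5% CO2, plated at 2 × 10^5 cells/mL. Compounds in DMSO/methanol 1:1, final vehicle 0.5%. Cells counted in a Neubauer hemocytometer after 48 h and expressed as % of untreated control. Triplicate wells, three experiments; IC50 by nonlinear regression.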
# Tubulin = Tubulin (Sus scrofa, UniProt P02554+P02550); test: Inhibition of pig tubulin polymerization determined after 45 mins at 37 degC by turbidimetric analysis; assay type: protein assay
# Outline: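 Microtubule protein (80–90% tubulin with MAPs) from porcine brain, isolated by two cold/warm cycles. Buffer: 20 mM PIPES pH 6.8, 80 mM NaCl, 0.5 mM MgCl2, 1 mM EGTA, 1 mM DTT. Protein at 1.2 mg/mL (about 10 μM tubulin) with 0.6 mM GTP, 1% DMSO, 37 °C.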
# COLO 205 = test: Antiproliferative activity against human COLO205 cells after 48 hrs by alamar blue assay; assay type: functional, cell-based; conditions: COLO 205, 48 h
# Outline: (§1)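 Cells seeded in growth medium and grown 24 h at 37 °C/5% CO2. 10 mM DMSO stocks diluted in half-log steps into medium, final DMSO 0.316%. After 45 h of compound exposure, AlamarBlue (resazurin) added for a further 3 h, giving 48 h total. Fluorescence read at 590 nm against untreated and cell-free blanks. At least two replicates; IC50 by nonlinear regression.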
# cells = conditions: Homo sapiens, 451Lu, 48 h
# SW480 = test: Antiproliferative activity against human SW480 cells after 48 hrs by alamar blue assay; assay type: functional, cell-based; conditions: SW480, 48 h; outline: as §1
# DLD-1 = test: Antiproliferative activity against human DLD1 cells after 48 hrs by alamar blue assay; assay type: functional, cell-based; conditions: DLD-1, 48 h; outline: as §1
# NCI-H460 = test: Antiproliferative activity against human NCI-H460 cells after 48 hrs by alamar blue assay; assay type: functional, cell-based; conditions: NCI-H460, 48 h; outline: as §1
# BT-549 = test: Antiproliferative activity against human BT549 cells after 48 hrs by alamar blue assay; assay type: functional, cell-based; conditions: BT-549, 48 h; outline: as §1
# SK-OV-3 = test: Antiproliferative activity against human SKOV3 cells after 48 hrs by alamar blue assay; assay type: functional, cell-based; conditions: SK-OV-3, 48 h; outline: as §1
# [2] = Antiproliferative activity against human resting PBMC after 72 hrs by sulforhodamine staining method; assay type: cell-based
# Outline: (§2)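 Panel of 83 solid-tumour lines plus resting PBMC, run by the DTP NCI sulforhodamine B staining protocol. Compound exposure 72 h, concentrations from 0.0001 to 10 μM. GI50 taken per line; z-scores computed relative to the panel mean GI50.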
# K562 [3] = test: Cell cycle arrest in human K562 cells assessed as accumulation at G2/M phase at 30 nM after 24 hrs by flow cytometric analysis; assay type: functional, cell-based
# Outline: (§3)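 K562 cells (2 × 10^5/mL) exposed to graded concentrations for 24 h at 37 °C; vehicle DMSO/MeOH 1:1. Washed in PBS, fixed in ice-cold 70% ethanol, stained 30 min with propidium iodide 0.02 mg/mL plus RNase 0.2 mg/mL. DNA content read by flow cytometry with 488 nm excitation; G2/M fraction scored.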
# K562 [4] = test: Cell cycle arrest in human K562 cells assessed as accumulation at G2/M phase at 0.003 to. 1 ug/ml after 24 hrs by flow cytometric analysis; assay type: functional, cell-based; outline: as §3
# ASPC1 = test: Antiproliferative activity against human AsPC1 cells after 72 hrs by sulforhodamine staining method; assay type: functional; conditions: ASPC1, 72 h; outline: as §2
# Potorous tridactylus = test: Inhibition of tubulin polymerization in Potorous tridactylus Ptk2 cells assessed as destruction of microtubule network at 5 uM after 1 hr by immunofluorescence assay
# Outline: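 PtK2 cells exposed 1 h to 5 μM compound in RPMI medium with 2% DMSO; solvent-only controls. Microtubules labelled with Cy3-anti-tubulin antibody and examined by immunofluorescence microscopy.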
Structure (SMILES),IC50 (K562 [1]),IC50 (Tubulin),other results
Clc1ccc2c(c1)Nc1ccccc1S2,> 100000 nM,,
O=C(c1ccc(Cl)cc1)N1c2ccccc2Oc2ccc(Cl)cc21,20000 nM,2420 nM,
COc1ccc(C(=O)CN2c3ccccc3Oc3ccc(Cl)cc32)cc1,> 20000 nM,,
COc1ccc(C(=O)N2c3ccccc3Sc3ccc(SC)cc32)cc1,3620 nM,1430 nM,
O=C(c1ccc(C(F)(F)F)cc1)N1c2ccccc2Oc2ccc(Cl)cc21,> 75000 nM,,
COc1ccc(CC(=O)N2c3ccccc3Oc3ccccc32)cc1,4810 nM,> 10000 nM,
CN(C)c1ccc(C(=O)N2c3ccccc3Oc3ccc(Cl)cc32)cc1,1210 nM,880 nM,
N#Cc1ccc2c(c1)Oc1ccccc1N2C(=O)c1ccccc1,230 nM,1200 nM,
COc1cc(C(=O)N2c3ccccc3Oc3ccc(Cl)cc32)cc(OC)c1OC,24000 nM,,
COc1ccc(C(=O)N2c3ccccc3Sc3ccc(Cl)cc32)cc1,840 nM,870 nM,
COC(=O)Nc1nc2cc(C(=O)c3cccs3)ccc2[nH]1 [NOCODAZOLE],,,IC50 (COLO 205): 88 nM; IC50 (cells): 72 nM; IC50 (SW480): 120 nM; IC50 (DLD-1): 190 nM; IC50 (NCI-H460): 68 nM; IC50 (BT-549): 69 nM; IC50 (SK-OV-3): 80 nM
Clc1ccc2c(c1)Nc1ccccc1O2,> 30000 nM,> 10000 nM,
COc1ccc(C(=O)N2c3ccccc3Sc3ccc(C(F)(F)F)cc32)cc1,4600 nM,> 10000 nM,
N#Cc1ccc2c(c1)Oc1ccccc1N2,> 10000 nM,> 10000 nM,
COc1cc(C(=O)N2c3ccccc3[S+]([O-])c3ccccc32)cc(OC)c1OC,8030 nM,> 10000 nM,
COc1ccc(C(=O)N2c3ccccc3Oc3ccc(Cl)cc32)cc1,140 nM,570 nM,IC50 (COLO 205): 430 nM; IC50 (cells): 90 nM; IC50 (SW480): 530 nM; IC50 (DLD-1): 540 nM; IC50 (NCI-H460): 680 nM; IC50 (BT-549): 330 nM; IC50 (SK-OV-3): 350 nM
COc1ccc(C(=O)N2c3ccccc3Oc3ccc(C#N)cc32)cc1,160 nM,2700 nM,
O=C(c1ccc2c(c1)OCO2)N1c2ccccc2Oc2ccc(Cl)cc21,1120 nM,1130 nM,
COc1ccc(CC(=O)N2c3ccccc3Sc3ccc(Cl)cc32)cc1,8000 nM,,
O=C(c1ccc(Br)cc1)N1c2ccccc2Oc2ccc(Cl)cc21,> 25000 nM,,

Structure (SMILES),IC50 (K562 [1]),IC50 (Tubulin),other results
COc1ccc(CC(=O)N2c3ccccc3Oc3ccc(Cl)cc32)cc1,550 nM,1100 nM,
N#Cc1ccc2c(c1)Oc1ccccc1N2C(=O)c1ccc(Cl)cc1,490 nM,2390 nM,
COc1cc(C(=O)N2c3ccccc3[S+]([O-])c3ccc(Cl)cc32)cc(OC)c1OC (configuration not stated),35000 nM,> 10000 nM,
COc1ccc(C(=O)N2c3ccccc3Oc3cc(C#N)ccc32)cc1,14 nM,730 nM,IC50 (COLO 205): 6 nM; GI50 at 72 h [2]: > 10000 nM; Activity (K562 [3]): Active; IC50 (cells): 2 nM; Activity (K562 [4]): Active; IC50 (SW480): 8 nM; IC50 (DLD-1): 9 nM; GI50 (ASPC1): > 10000 nM; IC50 (NCI-H460): 15 nM; IC50 (BT-549): 8 nM; IC50 (SK-OV-3): 6 nM
COc1ccc(C(=O)N2c3ccccc3Sc3ccccc32)cc1O,210 nM,1400 nM,
COc1cccc(C(=O)N2c3ccccc3Oc3ccc(Cl)cc32)c1,1380 nM,650 nM,
O=C(c1ccccc1)N1c2ccccc2Sc2ccc(Cl)cc21,> 30000 nM,,
O=C(c1ccccc1)N1c2ccccc2[S+]([O-])c2ccc(Cl)cc21 (configuration not stated),> 30000 nM,,
COc1cc(C(=O)N2c3ccccc3S(=O)(=O)c3ccccc32)cc(OC)c1OC,2600 nM,2460 nM,
COc1ccc(C(=O)N2c3ccccc3[S+]([O-])c3ccc(Cl)cc32)cc1 (configuration not stated),1400 nM,2790 nM,
COc1cc(C(=O)N2c3ccccc3Sc3ccc(Cl)cc32)cc(OC)c1OC,11000 nM,> 10000 nM,
c1ccc2c(c1)Nc1ccccc1S2 [PHENOTHIAZINE],> 100000 nM,,
COc1ccc(C(=O)N2c3ccccc3[S+]([O-])c3ccccc32)cc1,420 nM,9390 nM,
CC(=O)O[C@H]1C(=O)[C@@]2(C)[C@H]([C@H](OC(=O)c3ccccc3)[C@]3(O)C[C@H](OC(=O)[C@H](O)[C@@H](NC(=O)c4ccccc4)c4ccccc4)C(C)=C1C3(C)C)[C@]1(OC(C)=O)CO[C@@H]1C[C@@H]2O [PACLITAXEL],,,IC50 (COLO 205): 5 nM; IC50 (SW480): 11 nM; IC50 (DLD-1): 50 nM; IC50 (NCI-H460): 4 nM; IC50 (BT-549): 6 nM; IC50 (SK-OV-3): 6 nM
O=C(c1ccccc1)N1c2ccccc2[S+]([O-])c2ccccc21,> 30000 nM,,
COc1ccc(C(=O)N2c3ccccc3Oc3ccc(Cl)cc32)cc1O,80 nM,730 nM,IC50 (COLO 205): 2680 nM; GI50 at 72 h [2]: > 10000 nM; IC50 (cells): 27 nM; IC50 (SW480): 240 nM; IC50 (DLD-1): 230 nM; GI50 (ASPC1): > 10000 nM; IC50 (NCI-H460): 390 nM; IC50 (BT-549): 320 nM; inhibition (Potorous tridactylus): Active; IC50 (SK-OV-3): 170 nM
COc1ccc(C(=O)N2c3ccccc3S(=O)(=O)c3ccc(OC)cc32)cc1,1580 nM,4690 nM,
COc1cc(C(=O)N2c3ccccc3Oc3ccc(Cl)cc32)cc(OC)c1O,4630 nM,680 nM,
COc1ccc(C(=O)N2c3cc(Cl)ccc3Oc3ccc(Cl)cc32)cc1,490 nM,700 nM,
O=C(c1ccccc1)N1c2ccccc2S(=O)(=O)c2ccccc21,> 30000 nM,,

Structure (SMILES),IC50 (K562 [1]),IC50 (Tubulin),other results
COc1ccc(C(=O)N2c3ccccc3S(=O)(=O)c3ccccc32)cc1O,180 nM,3000 nM,
O=C(c1ccccc1)N1c2ccccc2Sc2ccccc21,> 30000 nM,,
COc1ccc(C(=O)N2c3ccccc3Sc3ccc(OC)cc32)cc1,970 nM,3230 nM,
O=C(c1ccccc1)N1c2ccccc2S(=O)(=O)c2ccc(Cl)cc21,> 30000 nM,,
COc1ccc(C(=O)N2c3ccccc3Oc3ccccc32)cc1,33 nM,1100 nM,IC50 (COLO 205): 240 nM; IC50 (cells): 60 nM; IC50 (SW480): 240 nM; IC50 (DLD-1): 250 nM; IC50 (NCI-H460): 270 nM; IC50 (BT-549): 120 nM; IC50 (SK-OV-3): 210 nM
COc1ccc(C(=O)N2c3ccccc3Oc3cccc(C#N)c32)cc1,120 nM,960 nM,
CC(=O)N1c2ccccc2Oc2ccc(Cl)cc21,> 30000 nM,,
O=C(c1ccc([N+](=O)[O-])cc1)N1c2ccccc2Oc2ccc(Cl)cc21,> 80000 nM,5030 nM,
COc1cc2c(c(OC)c1OC)-c1ccc(OC)c(=O)cc1[C@@H](NC(C)=O)CC2 [COLCHICINE],,,IC50 (COLO 205): 21 nM; IC50 (cells): 17 nM; Activity (K562 [4]): Active; IC50 (SW480): 30 nM; IC50 (DLD-1): 89 nM; IC50 (NCI-H460): 27 nM; IC50 (BT-549): 23 nM; inhibition (Potorous tridactylus): Active; IC50 (SK-OV-3): 29 nM
COc1ccc(C(=O)N2c3ccccc3[S+]([O-])c3ccccc32)cc1O,300 nM,8400 nM,
c1ccc2c(c1)Nc1ccccc1O2 [PHENOXAZINE],> 30000 nM,> 10000 nM,
COc1cc(C(=O)N2c3ccccc3Sc3ccccc32)cc(OC)c1OC,1860 nM,4960 nM,
COc1ccc(C(=O)N2c3ccccc3Sc3ccccc32)cc1OCc1ccccc1,> 30000 nM,,
COc1ccc(C(=O)N2c3ccccc3[S+]([O-])c3ccc(OC)cc32)cc1 (configuration not stated),1650 nM,23310 nM,
COc1ccc(C(=O)N2c3ccccc3S(=O)(=O)c3ccccc32)cc1,280 nM,2530 nM,
COc1ccc(C(=O)N2c3ccccc3S(=O)(=O)c3ccc(Cl)cc32)cc1,800 nM,1050 nM,
COc1ccc(C(=O)N2c3ccccc3Sc3ccccc32)cc1,330 nM,2230 nM,
COc1cc(C(=O)N2c3ccccc3S(=O)(=O)c3ccc(Cl)cc32)cc(OC)c1OC,4200 nM,> 10000 nM,
